ChEMBL document CHEMBL3108713, “Identification of ML251, a Potent Inhibitor of T. brucei and T. cruzi Phosphofructokinase” (ACS Med Chem Lett, 2014)
In brackets after ≈: the same amount, converted by molar mass.

Columns and labels:
[1] = molecular target: T1, ATP-dependent 6-phosphofructokinase (Trypanosoma brucei, UniProt O15648); assay: Inhibition of Trypanosoma brucei PFK-mediated ADP production using ATP/fructose-6-phosphate as substrate by luciferase based luminescence assay
T1 sequence (O15648 whole entry): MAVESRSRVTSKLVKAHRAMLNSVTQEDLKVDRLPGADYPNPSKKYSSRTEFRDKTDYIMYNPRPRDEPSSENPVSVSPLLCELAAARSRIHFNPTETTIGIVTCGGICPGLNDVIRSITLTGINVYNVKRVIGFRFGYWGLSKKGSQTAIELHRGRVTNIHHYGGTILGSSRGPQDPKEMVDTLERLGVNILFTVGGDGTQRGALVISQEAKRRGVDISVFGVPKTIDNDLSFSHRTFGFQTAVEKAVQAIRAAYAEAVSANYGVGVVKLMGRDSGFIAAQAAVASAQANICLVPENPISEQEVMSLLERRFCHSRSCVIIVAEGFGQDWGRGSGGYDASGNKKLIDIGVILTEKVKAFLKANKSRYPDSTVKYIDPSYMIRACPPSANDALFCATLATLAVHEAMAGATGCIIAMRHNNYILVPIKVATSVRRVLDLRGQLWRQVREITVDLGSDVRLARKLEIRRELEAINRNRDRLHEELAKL
In short: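 Recombinant enzyme; ADP formed by PFK detected with modified luciferase (ADP-Glo) luminescent end-point in 1536-well format.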

[2] = molecular target: T2, ATP-dependent 6-phosphofructokinase (Trypanosoma cruzi) (UniProt Q4E657); assay: Inhibition of Trypanosoma cruzi PFK at 57 uM
T2 sequence (whole entry): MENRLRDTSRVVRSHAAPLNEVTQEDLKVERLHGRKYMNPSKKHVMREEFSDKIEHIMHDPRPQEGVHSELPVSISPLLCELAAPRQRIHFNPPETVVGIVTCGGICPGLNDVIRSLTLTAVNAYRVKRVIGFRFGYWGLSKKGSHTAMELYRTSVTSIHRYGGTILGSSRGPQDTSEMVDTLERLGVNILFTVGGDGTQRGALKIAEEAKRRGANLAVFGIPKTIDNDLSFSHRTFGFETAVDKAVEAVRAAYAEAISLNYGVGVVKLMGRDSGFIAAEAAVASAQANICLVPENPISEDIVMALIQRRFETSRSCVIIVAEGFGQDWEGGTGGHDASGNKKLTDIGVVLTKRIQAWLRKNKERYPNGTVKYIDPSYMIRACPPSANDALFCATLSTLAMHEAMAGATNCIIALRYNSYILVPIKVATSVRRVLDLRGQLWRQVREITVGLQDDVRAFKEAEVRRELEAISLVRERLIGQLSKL
In short: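 PFK activity is measured by coupling ADP production to ADP-Glo luciferase luminescence at end point. Percent inhibition is recorded at 57 μM, the highest concentration of the dose series, with at least 3 separate experiments averaged.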

[3] = molecular target: T3, ATP-dependent 6-phosphofructokinase (Trypanosoma brucei) (UniProt O15648); assay: Inhibition of Trypanosoma brucei PFK-mediated ADP production using ATP/fructose-6-phosphate as substrate at 57 uM by luciferase based luminescence assay
T3 sequence (whole entry): T1 sequence (O15648 whole entry)
In short: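 Recombinant T. brucei PFK; ADP formed by the enzyme is converted to a luminescent signal by a modified luciferase ADP-Glo detection, read at end point.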

[4] = molecular target: T4, ATP-dependent 6-phosphofructokinase (Trypanosoma cruzi, UniProt Q4E657); assay: Inhibition of Trypanosoma cruzi PFK
T4 sequence (Q4E657 whole entry): T2 sequence (whole entry)

[5] = Cytotoxicity against human MRC5 cells assessed as intracellular ATP content after 72 hrs by Cell titer-Glo luminiscent assay; format: cell-based
[6] = tested on: Trypanosoma brucei brucei; assay: Antitrypanosomal activity against Trypanosoma brucei brucei Lister 427 assessed as cell viability after 72 hrs by alamar blue assay; format: functional
[7] = Half life in mouse liver microsomes; format: ADME, Microsome
[8] = Half life in rat liver microsomes; format: ADME
[9] = Aqueous kinetic solubility of the compound; format: physicochemical; details: buffer; read-out: Kinetic_solubility

Row | Compound | IC50 [1] [µM] | inhibition [2] [%] | inhibition [3] [%] | IC50 [4] [µM] | CC50 at 72 h [5] [µM] | Activity [6] | EC50 ([6]; Lister 427, 72 h, read-out: ED50 (the source's name)) [µM] | half-life [7] [h] | half-life [8] [min] | solubility kinetic [9] [µg/mL]
1 | O=C(Cc1ccc(F)c(Cl)c1)Nc1ccc(S(=O)(=O)Nc2nccs2)cc1 | 0.024 | > 80 | > 80 | 0.12 | – | – | – | – | – | –
2 | Cc1cc(NS(=O)(=O)c2ccc(NC(=O)Cc3ccc(Cl)c(F)c3)cc2)no1 | 0.7 | > 80 | > 80 | 0.65 | – | – | – | – | – | –
3 | CN(C)c1cccc(NS(=O)(=O)c2ccc(NC(=O)Cc3ccc(Cl)c(Cl)c3)cc2)c1 | 5.8 | > 80 | > 80 | 11.6 | – | – | – | – | – | –
4 | CCOC(=O)c1cccc(NS(=O)(=O)c2ccc(NC(=O)Cc3ccc(Cl)c(Cl)c3)cc2)c1 | > 57 | – | – | > 57 | – | – | – | – | – | –
5 | Cc1cc(NS(=O)(=O)c2ccc(NC(=O)Cc3ccc(F)c(Cl)c3)cc2)no1 | 0.73 | > 80 | > 80 | 0.46 | – | – | – | – | – | –
6 | Cc1cc(NS(=O)(=O)c2ccc(NC(=O)CCc3ccc(Cl)c(Cl)c3)cc2)no1 | 5.17 | > 80 | > 80 | 6.51 | – | – | – | – | – | –
7 | Cc1cc(NS(=O)(=O)c2ccc(NC(=O)Cc3ccc(Cl)cc3)cc2)no1 | 1.83 | > 80 | > 80 | 1.46 | – | – | – | – | – | –
8 | Cc1cc(NS(=O)(=O)C2CCN(C(=O)Cc3ccc(Cl)c(Cl)c3)CC2)no1 | 33 | > 80 | > 80 | 13 | – | – | – | – | – | –
9 | O=C(Cc1ccc(Cl)c(Cl)c1)Nc1ccc(S(=O)(=O)Nc2cncnc2)cc1 | 0.82 | > 80 | > 80 | 0.73 | – | – | – | – | – | –
10 | Cc1cc(NS(=O)(=O)c2cccc(NC(=O)Cc3ccc(Cl)c(Cl)c3)c2)no1 | 16.3 | > 80 | > 80 | 16.3 | – | – | – | – | – | –
11 | Cc1cc(NS(=O)(=O)c2ccc(NC(=O)Cc3ccccc3)cc2)no1 | 36.6 | > 80 | > 80 | 20.6 | – | – | – | – | – | –
12 | Cc1cc(NS(=O)(=O)c2ccc(NC(=O)c3ccc(Cl)c(Cl)c3)cc2)no1 | 14.6 | > 80 | > 80 | 20.6 | – | – | – | – | – | –
13 | Cc1cc(NS(=O)(=O)c2ccc(NC(=O)C(C)(C)c3ccc(Cl)c(Cl)c3)cc2)no1 | 36.6 | > 80 | > 80 | 36.5 | – | – | – | – | – | –
14 | Cc1cc(NS(=O)(=O)CCNC(=O)Cc2ccc(Cl)c(Cl)c2)no1 | 32.6 | > 80 | > 80 | 16.3 | – | – | – | – | – | –
15 | Cc1cc(NS(=O)(=O)Cc2ccc(NC(=O)Cc3ccc(Cl)c(Cl)c3)cc2)no1 | 2.59 | > 80 | > 80 | 3.26 | – | – | – | – | – | –
16 | O=C(Cc1ccc(Cl)c(Cl)c1)Nc1ccc(S(=O)(=O)Nc2ccc(C(=O)O)cc2)cc1 | 0.16 | > 80 | > 80 | 0.29 | – | – | – | – | – | –
17 | O=C(Cc1ccc(Cl)c(Cl)c1)Nc1ccc(S(=O)(=O)O)cc1 | 0.65 | > 80 | > 80 | 0.46 | – | – | – | – | – | –
18 | O=C(Cc1ccc(Cl)c(Cl)c1)Nc1ccc(S(=O)(=O)Nc2cc[nH]n2)cc1 | 0.52 | > 80 | > 80 | 0.73 | – | – | – | – | – | –
19 | Cc1cc(NS(=O)(=O)c2ccc(NC(=O)Cc3ccc(C)c(C)c3)cc2)no1 | 18.3 | > 80 | > 80 | 6.5 | – | – | – | – | – | –
20 | COc1ccc(CC(=O)Nc2ccc(S(=O)(=O)Nc3cc(C)on3)cc2)cc1OC | > 57 | – | – | > 57 | – | – | – | – | – | –
21 | Cc1cc(NS(=O)(=O)c2ccc(NC(=O)Cc3ccc(Cl)c(Cl)c3)cc2)no1 | 0.41 | > 80 | > 80 | 0.23 | > 46 | Dose-dependent effect | 26.8 | 6.8 | 9.7 | 23.3 (≈ 52.9 µM)

Row | Compound | IC50 [1] [µM] | inhibition [2] [%] | inhibition [3] [%] | IC50 [4] [µM] | CC50 at 72 h [5] [µM] | Activity [6] | EC50 ([6]; Lister 427, 72 h, read-out: ED50 (the source's name)) [µM] | half-life [7] [h] | half-life [8] [min] | solubility kinetic [9] [µg/mL]
22 | COc1ccc(CC(=O)Nc2ccc(S(=O)(=O)Nc3cc(C)on3)cc2)cc1C | > 57 | > 80 | – | 20.6 | – | – | – | – | – | –
23 | O=C(Cc1ccc(Cl)c(Cl)c1)Nc1ccc(S(=O)(=O)Nc2nccs2)cc1 | 0.079 | > 80 | > 80 | 0.041 | – | – | – | – | – | –
24 | Cc1cc(NS(=O)(=O)c2ccc(NC(=O)Cc3cccc(Cl)c3)cc2)no1 | 7.3 | > 80 | > 80 | 2.59 | – | – | – | – | – | –
25 | Cc1cc(NS(=O)(=O)c2ccc(N(C)C(=O)Cc3ccc(Cl)c(Cl)c3)cc2)no1 | 6.51 | > 80 | > 80 | 1.3 | – | – | – | – | – | –
26 | Cc1cc(NS(=O)(=O)c2ccc(NS(=O)(=O)Cc3ccc(Cl)c(Cl)c3)cc2)no1 | 37 | – | > 80 | > 57 | – | – | – | – | – | –
27 | Cc1cc(NC(=O)c2csc(NC(=O)Cc3ccc(Cl)c(Cl)c3)n2)no1 | > 57 | – | – | > 57 | – | – | – | – | – | –
28 | O=C(Cc1ccc(Cl)c(Cl)c1)Nc1ccc(S(=O)(=O)Nc2nncs2)cc1 | 0.112 | > 80 | > 80 | 0.052 | – | – | – | – | – | –
29 | Cc1cc(NS(=O)(=O)c2ccc(NC(=O)Cc3ccc(Cl)c(Cl)c3)cc2)n(C)n1 | 2.31 | > 80 | > 80 | 1.16 | – | – | – | – | – | –
30 | O=C(Cc1ccc(Cl)c(Cl)c1)Nc1ccc(S(=O)(=O)Nc2ccccc2)cc1 | 16.3 | > 80 | > 80 | 16.3 | – | – | – | – | – | –
31 | Cc1ccc(C(=O)Nc2ccc(S(=O)(=O)O)c3cc(S(=O)(=O)O)cc(S(=O)(=O)O)c23)cc1NC(=O)c1cccc(NC(=O)Nc2cccc(C(=O)Nc3cc(C(=O)Nc4ccc(S(=O)(=O)O)c5cc(S(=O)(=O)O)cc(S(=O)(=O)O)c45)ccc3C)c2)c1 [SURAMIN] | 3 | – | – | – | – | – | – | – | – | –
32 | Cc1cc(NS(=O)(=O)c2ccc(NCCc3ccc(Cl)c(Cl)c3)cc2)no1 | 6 | > 80 | > 80 | 16.3 | – | – | – | – | – | –
33 | Cc1cc(NS(=O)(=O)c2ccc(NC(=O)Cc3ccc(C)c(F)c3)cc2)no1 | 5.8 | > 80 | > 80 | 4.6 | – | – | – | – | – | –
34 | O=C(Cc1ccc(Cl)c(Cl)c1)Nc1ccc(S(=O)(=O)Nc2cccc(O)c2)cc1 | 1.46 | > 80 | > 80 | 1.63 | – | – | – | – | – | –
35 | O=C(Cc1ccc(Cl)c(Cl)c1)Nc1ccc(S(=O)(=O)Nc2cccc(C(=O)O)c2)cc1 | 0.26 | > 80 | > 80 | 0.58 | – | – | – | – | – | –
36 | Cc1cc(NS(=O)(=O)c2ccc(NC(=O)Cc3ccc4ccccc4c3)cc2)no1 | 6.51 | > 80 | > 80 | 1.83 | – | – | – | – | – | –
37 | Cc1cc(N(C)S(=O)(=O)c2ccc(NC(=O)Cc3ccc(Cl)c(Cl)c3)cc2)no1 | 2.91 | > 80 | > 80 | 2.06 | – | – | – | – | – | –
38 | Cc1cc(NS(=O)(=O)c2ccc(NC(=O)Cc3ccc(Cl)cc3Cl)cc2)no1 | 4.61 | > 80 | > 80 | 14.6 | – | – | – | – | – | –
39 | Cc1cc(NS(=O)(=O)c2ccc(NC(=O)Cc3ccc(Cl)c(C(F)(F)F)c3)cc2)no1 | 0.68 | > 80 | > 80 | 0.92 | – | – | – | – | – | –
40 | Cc1cc(NC(=O)c2ccc(NC(=O)Cc3ccc(Cl)c(Cl)c3)cc2)no1 | > 57 | – | – | > 57 | – | – | – | – | – | –
41 | Cc1cc(NS(=O)(=O)c2ccc(C(=O)NCc3ccc(Cl)c(Cl)c3)cc2)no1 | 5.16 | > 80 | > 80 | 2.91 | – | – | – | – | – | –
